Bioassay records from PubChem BioAssay.
STAT1 inh: STAT1 signaling inhibitors, primary screen, cell-based, HTS, luciferase reporter; NIH 3T3 STAT1-luciferase reporter, IFN-gamma, luminescence; inhibition, % at 5.5 µM; actives 0.35% (n = 200,000); AID 920, 2007;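 active = inhibition above a set limit, the mean inhibition across all tested compounds plus 3 SD, cut at about 34% in these data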;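 also: 0% = IFN-gamma with DMSO and 100% = IFN-gamma with 300 µM nifuroxazide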
STAT1 act: STAT1 signaling activators, primary screen, cell-based, HTS, luciferase reporter; NIH 3T3 STAT1-luciferase reporter, IFN-gamma, luminescence; 100% = IFN-gamma alone, no compound; activation (% of control), % at 5.5 µM; actives 2.6% (n = 200,000); AID 932, 2007;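 active = activation above the screen-wide mean activation plus 3 SD, cut at about 130% in these data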;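 also: raw ratio to IFN-gamma control signal so 100% means no change and 0% no light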
NF-kB neuron act: activators of NF-kB expression in neurons, primary screen, cell-based, HTS; human neuronal cells, NF-kB reporter expression; hits give high values; fold change at 12.5 µM; actives 1.6% (n = 190,000); in the data active = fold change above about 3.3
APP 5'UTR act: activators of APP 5'UTR luciferase reporter, primary screen, SH-SY5Y cells | SH-SY5Y APP 5'UTR luciferase reporter, luminescence; zero percent = DMSO vehicle wells | activation, % at 2 µM | actives 1% (n = 190,000) | AID 1276, 2008;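 active = activation above a set limit, based on mean plus 3 SD of controls, cut at about 140% in these data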
STAT3 blocker: IL-6 driven STAT3 reporter inhibitors, primary screen, U3A cells, luciferase, luminescence, MLSCN library | IL-6 STAT3-luciferase reporter; host cell line lacks STAT1 | inhibition, % at 5.5 µM | actives 0.89% (n = 190,000) | AID 862, 2007;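 active = inhibition above the mean inhibition across all screened compounds plus 3 SD, cut at about 44% in these data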;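 also: 0% = DMSO only wells and 100% = 100 µM nifuroxazide control wells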
STAT3 act: IL-6 driven STAT3 reporter potentiators, primary screen, U3A cells, luciferase, luminescence, MLSCN library | IL-6 STAT3-luciferase reporter; 100% = signal with IL-6 EC80 alone | activation (% of control), % at 5.6 µM | actives 0.91% (n = 190,000);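 active = activation above the screen-wide mean of compound activation plus 3 SD, cut at about 130% in these data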;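 also: 0% = background luminescence of wells with medium and substrate only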
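Assay system – human STAT1-deficient U3A cells with stable STAT3-luciferase reporter · Also added – IL-6 (33 ng/mL) · Schedule – compound 1 h, then IL-6 6 h at 37 °C · Technique – reporter luminescence signal · Evaluation – % activation versus median of IL-6-stimulated wells · Benchmarks – IL-6-only wells as 100% reference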
The depositor's hits bear a star; / = no result shown. Hits are enriched below; roughly 5.1% of the tested compounds scored in any of these assays.

SMILES	STAT1 inh	STAT1 act	NF-kB neuron act	APP 5'UTR act	STAT3 blocker	STAT3 act
Cc1cc(O)ccc1N/C=C/c1onc(C)c1[N+](=O)[O-]	-38	135*	2.6	162*	3	104
COCCN1C(=O)c2ccccc2C(C(=O)NCCCN2CCCC2)C1c1c[nH]c2ccccc12 (stereo not drawn)	4	95	0.97	9	8	96
CCc1ccc(-c2cn3nc(C)c(C)nc3n2)cc1	85*	22	2.9	2	110*	12
Cc1ccc(-c2nnc(CSc3nnc(C)s3)o2)cc1	-10	109	1.6	12	-9	108
Cn1c(NCc2c[nH]c3ccccc23)nc2ccccc21	-43	139*	3.3*	113	-43	141*
O=C(CC(C(=O)O)c1ccccc1)Nc1cccc2ccccc12 (stereo not drawn)	9	92	0.94	-9	0	100
O=C(Nc1ccc(Cl)c(Cl)c1)Nc1cc(S(=O)(=O)N2CCOCC2)ccc1N1CCCC1	2	98	0.66	5	-16	111
COc1ccc(NC(=O)c2ccc3c(c2)NC(=O)CO3)cc1OC	-10	108	1	-1	1	100
CCCCCCCC1CC(/C(C)=N/NC(N)=O)OC1=O (stereo not drawn)	1	99	1.3	5	25	84
O=C(CCc1nc2ccccc2[nH]1)NCc1ccc2c(c1)OCO2	3	98	0.88	5	0	100
N/C(=N\OC(=O)c1ccco1)c1ccc(Cl)cc1	-42	137*	1.1	158*	15	89
COc1ccc(Cl)cc1N(C(=O)Nc1cccc(Cl)c1)C1=NCC(C)S1 (stereo not drawn)	-3	103	1.1	3	5	99
c1ccc(-c2csc3ncnc(NCCCN4CCOCC4)c23)cc1	14	88	0.85	2	20	85
CN(Cc1cn[nH]c1-c1cc2ccccc2o1)CC1CCOCC1	-8	106	1.2	2	21	90
Cc1ccc(-c2nn(-c3ccccc3)cc2/C=N/NC(=O)c2ccncc2)o1	-31	127	2.6	158*	22	83
Nc1[nH]n(-c2ccccc2)c(=O)c1N=Nc1ccccc1[N+](=O)[O-]	-43	139*	1.6	90	9	93
Cc1nc(NC2=NCN(CCN3CCOCC3)CN2)nc2c(C)cccc12	0	100	/	36	-89	176*
O=C(Nc1ccc(Cl)cc1)c1ccc(OCC2CCCO2)cc1 (stereo not drawn)	-40	137*	2.4	121	16	89
COc1ccc(C(=O)Oc2c(CN3CCOCC3)cc(Cl)c3cccnc23)cc1	8	93	28*	-38	3	101
Cc1ccc(NCc2ccc(O)c3ncccc23)cc1	-9	107	1.4	7	2	100
O=c1oc(-c2cc3ccccc3o2)nc2sc3c(c12)CCCC3	-14	112	1.2	226*	2	99
CC(C)c1ccc(-n2nc3ccc(N)cc3n2)cc1	17	84	4.9*	117	22	83
CCOc1ccc(NC(=O)CC2C(=O)N(c3ccc(OC)cc3)C(=S)N2Cc2ccccn2)cc1 (stereo not drawn)	0	100	0.75	9	2	99
COCCCN=C1NN=C(c2cc(C)n(-c3ccccc3F)c2C)CS1	45*	58	1.8	187*	52*	58
COC(=O)N/N=C/c1ccc(-c2cccc(Cl)c2)o1	-20	117	1.4	-3	14	89
SMILES	STAT1 inh	STAT1 act	NF-kB neuron act	APP 5'UTR act	STAT3 blocker	STAT3 act
CCCc1cc(C(=O)Nc2cc(Br)ccc2O)no1	-6	102	5.5*	23	-5	103
CC(Cl)c1cc(-c2ncc(C(F)(F)F)cc2Cl)no1 (stereo not drawn)	-14	111	1.3	15	28	83
O=S(=O)(NCc1cn2ccsc2n1)c1ccc(Oc2ccccc2)cc1	23	79	0.77	9	62*	52
CCOC(=O)N1CCN(C(=O)c2cc(COc3ccc4ncccc4c3)on2)CC1	43*	60	0.6	-18	56*	54
COc1cc(S(=O)(=O)NCCCN2CCOCC2)ccc1-n1cnnn1	2	97	1.1	-19	13	93
Cn1c(O)c(N=NC(=O)c2ccccc2O)c2ccccc21	-34	130*	3.1	216*	-24	125
CCOC(=O)CSc1nc(-c2ccccc2)ns1	-3	102	1.2	-3	23	86
O=C(Nc1cccc2c1[nH]c1ccccc12)C(F)(F)F	-4	104	1.7	-4	23	83
Cc1sc(=NC(=O)c2ccco2)n(C)c1-c1ccccc1	-11	110	5.1*	131	39	70
CCCCN1CNC(=S)N(c2ccccc2OCC)C1	-9	108	1.1	15	-4	103
O=C(CC(c1ccccc1)c1ccccc1)Nc1ccc(Cl)cn1	6	94	1.2	14	-4	106
Nc1cccc2nc3ccccc3cc12	-133	172*	3.9*	/	-62	151*
CC(Sc1nc2ccccc2[nH]1)C(=O)Nc1ccccc1F (stereo not drawn)	0	99	0.93	26	8	99
CC(=O)c1ccc(-n2nncc2-c2ccc([N+](=O)[O-])cc2)cc1	3	96	1.1	11	-6	111
C/C(=N\NC(=O)c1nn(C)cc1Br)c1cccc(NC(=O)c2ccncc2)c1	-47	141*	1.1	33	0	100
COc1cc(NS(=O)(=O)c2ccc(NC(=S)NC(=O)COc3ccccc3OC)cc2)nc(OC)n1	4	96	/	-3	2	103
CCOC(=O)c1cc2c(ccn2C)n1CC(=O)N(CC)CC	-8	106	1.1	10	4	101
Cn1ncc2c(Nc3ccc4ccccc4c3)ncnc21	-50	145*	2.5	81	2	103
CCOC(=O)C1=C(CSc2nc(-c3ccccc3)ccc2C#N)OC(N)=C(C#N)C1c1ccc(OC)cc1 (stereo not drawn)	-53	147*	2.5	95	-1	103
O=C(C1CC1)N1CCN(c2nc3ccccc3s2)CC1	-34	131*	2.2	94	12	90
O=C(Oc1ccccc1C(=O)Nc1ccccc1)c1ccccc1Br	11	90	3.7*	-59	24	83
CN1C(=O)NC(c2cccc(O)c2)C(C(=O)c2cccs2)C1(O)C(F)(F)F (stereo not drawn)	1	99	1.8	135*	7	96
CC(=O)Nc1ccc2nc(NC(=O)COc3ccccc3)sc2c1	-19	115	1	30	11	97
